M1 antag – antagonists of rat M1 muscarinic receptor. CHO-M1 cells, Fluo-4 calcium, ACh EC80 antagonist mode; stronger effect = lower value. B-score at 10 µM. actives 3.4% (n = 64,000);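 active = calcium fluorescence response, raw or row-and-column corrected B-score, differing from the plate sample mean either way at a set confidence level, mostly lower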
Jurkat viability – reduces viability or proliferation of Jurkat cells; Jurkat E6.1 viability, ATP luminescence, 48 h; inhibition, % at 4 µM; actives 1.2% (n = 56,000); AID 463;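 active = inhibition above the mean inhibition of all tested compounds plus 3 SD, cut at about 28% in these data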
D1 mod – D1 dopamine receptor (human) allosteric modulation | P21728 | HEK293 D1, CRE-luciferase, dopamine EC30 potentiation; actives deviate in either direction | B-score at 10 µM | actives 5.9% (n = 58,000);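 active = luminescence count or its row- and column-corrected plate score outside the 99.7% band of the plate's sample wells, on either side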
HEK293 NFkB inh – inhibitors of the PMA/ionomycin-induced NF-kB reporter in HEK293 cells; actives 0.21% (n = 62,000); HEK-293 NF-kB luciferase reporter, luminescence; inhibition, % at 3 µM;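 active = inhibition above the mean of all tested compounds plus 3 SD, cut at about 40% in these data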;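 also: 0% = stimulated DMSO wells and 100% = 10 µM reference inhibitor 5653914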
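Reagent: PMA plus ionomycin mix as NF-kB-activating stimulus. Assay system: NF-kB luciferase reporter HEK-293 cells. Technique: luminescence from luciferase substrate reagent. Incubation: 1 h compound pre-incubation, 16 h PMA/ionomycin at 37 °C. Benchmarks: DMSO only as uninhibited control, 10 µM reference inhibitor as full inhibition. Repeats: tested once.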
M1 ag – M1 muscarinic receptor agonism; B-score at 10 µM; AID 626; CHO-M1 cells, Fluo-4 calcium fluorescence, agonist mode; stronger effect = higher value; actives 3% (n = 64,000);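 active = fluorescence rise, raw or as B-score row- and column-corrected plate score, outside the 99.7% band of its plate's samples, either direction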
DAT uptake mod – human DAT dopamine uptake with cocaine, either direction. Q01959. LLC-PK1 hDAT cells, [14C]-dopamine uptake with cocaine IC80; actives deviate in either direction. B-score at 10 µM. actives 1.3% (n = 110,000). AID 449768;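 active = Z score or B-score, a plate-position-corrected score, falls beyond the plate's 99.7% confidence bounds, in either direction; inactive = both scores lie inside the 99.7% bounds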;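 also: scored against the spread of the other compound wells on the same plate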
Target sequence (Q01959 whole entry, looked up): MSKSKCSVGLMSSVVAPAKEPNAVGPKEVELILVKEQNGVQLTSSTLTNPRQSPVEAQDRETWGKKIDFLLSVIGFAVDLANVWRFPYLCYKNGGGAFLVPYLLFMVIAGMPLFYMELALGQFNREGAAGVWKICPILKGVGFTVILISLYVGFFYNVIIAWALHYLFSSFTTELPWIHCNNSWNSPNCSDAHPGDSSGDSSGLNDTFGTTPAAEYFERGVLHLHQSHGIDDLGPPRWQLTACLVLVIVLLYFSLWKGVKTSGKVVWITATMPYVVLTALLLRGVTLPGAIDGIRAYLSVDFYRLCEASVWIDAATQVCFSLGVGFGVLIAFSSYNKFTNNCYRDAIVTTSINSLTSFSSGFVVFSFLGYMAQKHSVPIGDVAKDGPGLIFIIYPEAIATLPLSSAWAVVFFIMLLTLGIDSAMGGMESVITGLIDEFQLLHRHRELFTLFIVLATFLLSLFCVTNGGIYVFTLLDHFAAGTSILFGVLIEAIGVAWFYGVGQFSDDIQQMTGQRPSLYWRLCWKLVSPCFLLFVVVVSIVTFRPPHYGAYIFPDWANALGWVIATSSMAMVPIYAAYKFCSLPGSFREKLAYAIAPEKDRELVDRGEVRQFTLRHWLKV
* = called active by the depositor. Hits are enriched below; roughly 7.6% of the tested compounds scored in any of these assays.

For CCOc1cccc(CNC2CN3CCC2CC3)c1 (centres undefined) the results were DAT uptake mod 0.2.
`COc1ccc(-c2cc(=O)c3c(OC)c(OC)c(OC)cc3o2)cc1` gave DAT uptake mod 4.7*.
Screening COCC(C)OC(=O)c1c(N)n(Cc2ccco2)c2nc3ccccc3nc12 (centres undefined) returned M1 antag -0.17, D1 mod 12*, M1 ag 2.1 and DAT uptake mod 1.5.
`Oc1c(Br)cc(Br)cc1CN1CCN(Cc2ccccc2)CC1` gave DAT uptake mod 0.53.
Screening C[C@@H]1O[C@@H](O[C@H]2C[C@@H](O)[C@]3(CO)[C@H]4[C@H](O)C[C@]5(C)[C@@H](C6COC(=O)C6)CC[C@]5(O)[C@@H]4CC[C@]3(O)C2)[C@H](O)[C@H](O)[C@H]1O (some centres undefined) returned DAT uptake mod -6.4*.
`CCn1nc(-c2cccs2)nc2c(=O)n(C)c(=O)nc1-2` gave M1 antag 0.17, Jurkat viability 36*, HEK293 NFkB inh 97* and M1 ag 0.32.
`CCCCC1(CN2CCCC2=O)C(=O)NC(=O)NC1=O` gave M1 antag 0.37, M1 ag -0.41 and DAT uptake mod 0.11.
For CCC(=NCCN1CCCCC1)c1c(O)n(C)c(=O)n(C)c1=O the results were M1 antag -0.37, M1 ag -0.35 and DAT uptake mod 0.31.
For COC(=O)C1C2c3ccccc3OC1(C)N=c1s/c(=C/c3cnn(C)c3C)c(=O)n12 (centres undefined) the results were M1 antag 0.13, Jurkat viability -2, D1 mod -0.67, HEK293 NFkB inh 13, M1 ag 0.27 and DAT uptake mod 0.96.
O=C(C1CCN(c2nc3ccc(Br)cc3s2)CC1)N1CCC2(CC1)OCCO2 was read as M1 antag -5.5*, Jurkat viability 26, HEK293 NFkB inh 23, M1 ag 7.8* and DAT uptake mod -0.84.
For Nc1cccc(N=Cc2c(O)n(Cc3ccc(F)cc3)c(=O)[nH]c2=O)c1 the results were M1 antag 0.73, Jurkat viability -2, D1 mod 0.082, HEK293 NFkB inh 5, M1 ag 0.074 and DAT uptake mod -0.28.
`Cc1ccc2c(c1)C1CN(C)CCC1N2C(=O)Nc1cccc(Cl)c1` (centres undefined) gave DAT uptake mod 3.4*.
`O=C(c1cccs1)N1C2CCC1CC(O)(c1cccnc1)C2` (centres undefined) gave M1 antag -0.5, Jurkat viability 8, D1 mod -0.8, HEK293 NFkB inh 24, M1 ag -0.36 and DAT uptake mod -0.73.
For O=P(O)(O)COc1ccccc1O the results were M1 antag -0.81, Jurkat viability -3, D1 mod 0.14, HEK293 NFkB inh 24, M1 ag 1.6 and DAT uptake mod 2.
For CC(C)=CCC12CN3CCN(CC(C3)C1=O)C2 the results were M1 antag -0.18, Jurkat viability -6, HEK293 NFkB inh 8, M1 ag 0.64 and DAT uptake mod -0.28.
For CCCNC(=O)c1c(N)n(CC2CCCO2)c2nc3ccccc3nc12 (centres undefined) the results were M1 antag -0.77, Jurkat viability 12, D1 mod -0.19, HEK293 NFkB inh 8, M1 ag -0.8 and DAT uptake mod -8.9*.
For CCN(CC)CCCC(C)N=C(c1ccccc1)c1c(O)n(C)c(=O)n(C)c1=O (centres undefined) the results were M1 antag 0.15, M1 ag -0.05 and DAT uptake mod -0.54.
O=C(COc1ccc(Cl)cc1)N1CCN(Cc2ccccc2)CC1 was read as Jurkat viability -3, D1 mod 0.067, HEK293 NFkB inh 7 and DAT uptake mod -0.17.
For COc1ccccc1N1CCN(Cc2cccc(OC)c2O)CC1 the results were M1 antag -1.1, Jurkat viability 8, D1 mod -4.2*, HEK293 NFkB inh 2, M1 ag -0.51 and DAT uptake mod -0.096.
Screening COc1cccc(CN2CCN(C(=O)COc3ccc4ccccc4c3)CC2)c1 returned M1 antag -0.27, M1 ag 0.76 and DAT uptake mod 2.4*.
COCCCn1c(N)c(C(=O)NCCC(C)C)c2nc3ccccc3nc21 was read as M1 antag -0.25, Jurkat viability 0, D1 mod 0.97, HEK293 NFkB inh -2, M1 ag -0.17 and DAT uptake mod 3*.
For CSC(=Nc1ccccc1)c1c(O)n(C)c(=O)n(C)c1=O the results were M1 antag -0.1, Jurkat viability 34*, D1 mod -0.52, HEK293 NFkB inh 14, M1 ag 0.11 and DAT uptake mod 0.3.
O=C(c1ccncc1)C12CN3CN(CN(C3)C1)C2 was read as M1 antag 0.12, Jurkat viability -7, D1 mod 0.55, HEK293 NFkB inh 10, M1 ag -0.013 and DAT uptake mod 2.3.
`COc1cccc(OC)c1C1=NCC(=O)Nc2c1oc1ccc(Br)cc21` gave M1 antag -0.22, Jurkat viability 99*, D1 mod 0.18, HEK293 NFkB inh 28, M1 ag -0.12 and DAT uptake mod -1.
CCOC(=O)C1C2c3ccccc3O[C@@]1(C)N=C1SCC(=O)N12 (some centres undefined) was read as M1 antag 1.1*, Jurkat viability 3, D1 mod 0.48, HEK293 NFkB inh 16, M1 ag -0.17 and DAT uptake mod -0.081.
`CN1CC=C(c2c[nH]c3ccccc23)CC1` gave M1 antag 0.011, Jurkat viability 0, D1 mod -3.7*, HEK293 NFkB inh 16, M1 ag 0.75 and DAT uptake mod -1.3.
For CCCCCn1c(N)c(C(=O)NCCN2CCOCC2)c2nc3ccccc3nc21 the results were M1 antag -0.022, Jurkat viability -3, HEK293 NFkB inh 10, M1 ag 0.44 and DAT uptake mod 0.96.
Screening O=C(CCCN1CCC2(CC1)C(=O)NCN2c1ccccc1)c1ccc(F)cc1 returned D1 mod -6.5* and DAT uptake mod 0.55.
OC(c1ccccc1)(c1ccccc1)C1CCNCC1 was read as DAT uptake mod -6.1*.
CC(C)OC(=O)C1C(=O)NC2(C)CC1c1ccccc1O2 (centres undefined) was read as M1 antag -0.33, HEK293 NFkB inh 8, M1 ag -0.37 and DAT uptake mod -0.38.
Screening CC(C)(C)NC(=O)Cn1cc(C(=O)c2ccccc2F)c2ccccc21 returned DAT uptake mod -0.76.
Screening O=C(CN1CCN(CCO)CC1)Nc1ccc(Cl)cc1C(=O)c1ccccc1 returned M1 antag 0.77, M1 ag 1 and DAT uptake mod -0.019.
`COc1ccccc1N1CCN(Cc2ccccc2Cl)CC1` gave M1 antag 0.15, Jurkat viability 2, D1 mod 0.15, HEK293 NFkB inh 12, M1 ag 0.088 and DAT uptake mod 0.6.

High-throughput results as filed in PubChem.
